Holding throughout (type): cell-based
In test [1] the target is T1, 5-hydroxytryptamine receptor 1A (Homo sapiens) (UniProt P08908).
T1 sequence (whole entry): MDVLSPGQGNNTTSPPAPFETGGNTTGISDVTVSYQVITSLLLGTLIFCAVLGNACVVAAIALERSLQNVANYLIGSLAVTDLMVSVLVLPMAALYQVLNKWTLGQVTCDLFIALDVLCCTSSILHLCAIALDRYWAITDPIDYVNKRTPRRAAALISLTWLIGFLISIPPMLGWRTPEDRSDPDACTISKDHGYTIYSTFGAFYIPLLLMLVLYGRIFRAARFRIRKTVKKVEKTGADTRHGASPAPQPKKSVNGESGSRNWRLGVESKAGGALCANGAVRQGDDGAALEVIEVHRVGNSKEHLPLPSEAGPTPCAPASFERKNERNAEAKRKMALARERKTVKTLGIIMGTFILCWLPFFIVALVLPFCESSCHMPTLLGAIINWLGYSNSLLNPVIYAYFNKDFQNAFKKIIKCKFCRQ
Kind of test: Displacement of [3H]MPPF from human cloned 5HT1A receptor expressed in HEK293 cells at 3 uM after 90 mins by liquid scintillation counting. The procedure, abridged:
(§1)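 Crude membranes from HEK293 cells stably expressing the receptor (G418 selection) in 50 mM Tris, pH 7.4. Radioligand targeted at ~500 pM. Compound added from a 3 mM DMSO stock diluted 1:1000. Nonspecific binding defined with 5 μM NAN-190 (5-HT1A) or 5 μM mianserin (5-HT2C). Incubated ≥90 min at 25°C, then filtered through PEI-soaked GF/C filters. Percent displacement of specific binding; triplicates, 3–4 experiments.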

The target in test [2] is T2, 5-hydroxytryptamine receptor 2C (Homo sapiens) (UniProt P28335).
T2 sequence (whole entry): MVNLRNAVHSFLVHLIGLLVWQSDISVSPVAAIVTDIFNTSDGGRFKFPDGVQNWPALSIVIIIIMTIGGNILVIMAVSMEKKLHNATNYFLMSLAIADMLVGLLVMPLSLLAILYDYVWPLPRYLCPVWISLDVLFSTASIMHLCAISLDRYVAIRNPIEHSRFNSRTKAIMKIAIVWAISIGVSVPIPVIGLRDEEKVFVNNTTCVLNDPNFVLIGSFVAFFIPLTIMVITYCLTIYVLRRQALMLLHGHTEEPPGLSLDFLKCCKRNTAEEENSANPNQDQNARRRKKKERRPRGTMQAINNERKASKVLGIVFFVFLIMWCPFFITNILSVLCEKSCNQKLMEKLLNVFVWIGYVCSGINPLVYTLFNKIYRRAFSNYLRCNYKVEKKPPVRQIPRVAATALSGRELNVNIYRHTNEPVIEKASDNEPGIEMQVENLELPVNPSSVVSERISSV
The test is described as follows: Displacement of [3H]mesulergine from human cloned 5HT2C receptor expressed in HEK293 cells at 3 uM after 90 mins by liquid scintillation counting. The procedure, abridged: as §1

The target of test [3] is T3, 5-hydroxytryptamine receptor 2A (Homo sapiens, UniProt P28223). Kind of test: Displacement of [3H]methylspiperone from human cloned 5HT2A receptor expressed in HEK293 cells at 3 uM after 90 mins by liquid scintillation counting. In outline: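 Crude membranes from HEK293 cells stably expressing the receptor (calcium phosphate transfection, G418-selected clones), in 50 mM Tris pH 7.4. Single-point screen: 3 mM DMSO stock diluted 1:1000. Radioligand targeted at about 500 pM, nonspecific binding defined by 5 μM mianserin. Incubated at least 90 min at 25°C, then filtered on PEI-soaked GF/C filters and washed cold. Percent specific displacement, triplicates, 3–4 experiments.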
T3 sequence (P28223 whole entry): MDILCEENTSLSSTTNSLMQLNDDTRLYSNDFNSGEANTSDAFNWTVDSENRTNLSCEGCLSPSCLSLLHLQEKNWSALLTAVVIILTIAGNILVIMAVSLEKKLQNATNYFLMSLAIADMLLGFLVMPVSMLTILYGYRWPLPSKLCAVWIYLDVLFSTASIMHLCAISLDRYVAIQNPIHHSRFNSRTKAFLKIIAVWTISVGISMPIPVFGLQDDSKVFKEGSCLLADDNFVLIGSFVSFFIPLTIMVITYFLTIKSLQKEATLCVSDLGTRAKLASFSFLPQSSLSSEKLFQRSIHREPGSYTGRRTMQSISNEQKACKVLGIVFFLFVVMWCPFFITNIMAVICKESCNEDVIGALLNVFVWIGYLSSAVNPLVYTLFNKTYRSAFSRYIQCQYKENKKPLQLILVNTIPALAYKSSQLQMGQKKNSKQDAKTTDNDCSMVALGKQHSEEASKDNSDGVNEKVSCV
Background: Displacement assays read how much labelled ligand stays bound in the presence of the test substance.

Test [4] has as its target T4, 5-hydroxytryptamine receptor 2C (Homo sapiens, UniProt P28335).
T4 sequence (P28335 whole entry): T2 sequence (whole entry)
The test is described as follows: Displacement of [3H]mesulergine from human cloned 5HT2C receptor expressed in HEK293 cells after 90 mins by liquid scintillation counting.

Test [5] has as its target T3, 5-hydroxytryptamine receptor 2A. Kind of test: Displacement of [3H]methylspiperone from human cloned 5HT2A receptor expressed in HEK293 cells after 90 mins by liquid scintillation counting. In outline:
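Nonspecific binding defined with 5 μM mianserin. Compounds in DMSO or DMSO:0.01 N HCl, non-aqueous solvent ≤1:300. Incubated ≥90 min at 25°C, then filtered. Ki from IC50 by Cheng-Prusoff, with the curve bottom fixed at zero for partial displacement. Geometric mean ± SD of 3–4 experiments in triplicate.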

From ChEMBL document CHEMBL1177649, “Synthesis and structure-affinity relationships of novel small molecule natural product derivatives capable of discriminating between serotonin 5-HT1A, 5-HT2A, 5-HT2C receptor subtypes” (Bioorg Med Chem, 2010) come the findings set out here.

The structures appear in SMILES notation. Where only a bound is given, the exact number is not on record here.

`CN1C(=N)NC(=O)/C1=C\c1c[nH]c2ccc(F)cc12`: the Activity in test [1] was 0%; in test [2], 19%; in test [3] it was 0%.
As for `CN1C(=N)NC(=O)/C1=C\c1c[nH]c2ccc(Br)cc12`, the Activity in test [1] was 6%; in test [2] it was 0%; in test [3], 0%.
As to `CN1C(=N)N(C)/C(=C/c2c[nH]c3cc(Cl)ccc23)C1=O`, the figures for the Activity in test [1], in test [2] and in test [3] were 3%, 49% and 0%, respectively. In addition, affinity in test [4] was put at a Ki of 166 nM.
In the case of `Cc1ncccc1Oc1ccc(NC(=O)N2CCc3cc(Br)ccc32)cn1`, the Ki was 3.2 nM in test [4] and 3980 nM in test [5].
Consider `O=C(Nc1cccnc1)N1CCc2cc(I)c(Cl)cc21`, for which, in test [4], affinity was put at a Ki of 3.2 nM.
For `CCN1C(=N)N(C)/C(=C/c2c[nH]c3cc(Br)ccc23)C1=O`, the Activity in test [1] was found to be 0%; in test [2], 49%; in test [3], 0%.
Take `CN1C(=N)NC(=O)/C1=C\c1c[nH]c2cc(Cl)c(Cl)cc12`: the Activity came out at 4% in test [1], 10% in test [2] and 0% in test [3].
As for `CN1C(=N)N(C)/C(=C/c2c[nH]c3cc(F)ccc23)C1=O`, the Activity stood at 2% in test [1], 0% in test [2] and 79% in test [3]. Besides, the affinity in test [5], expressed as Ki, was 235 nM.
Regarding `CN1C(=N)N(C)/C(=C/c2c[nH]c3ccc(F)cc23)C1=O`, the Activity in test [1] stood at 4%; in test [2], 0%; in test [3], 10%.
On the same counts, the results for `CN1C(=N)NC(=O)/C1=C\c1c[nH]c2cc(Cl)ccc12` are 1%, 0% and 0%.
With `CN1C(=N)N(C)/C(=C/c2c[nH]c3ccc(Cl)cc23)C1=O`, the Activity came to 9% in test [1], 43% in test [2] and 22% in test [3].
Take `CCN1C(=N)N(C)/C(=C\c2c[nH]c3ccc(Br)cc23)C1=O`: the Activity in test [1] worked out at 0%; in test [2] it was 18%; in test [3] it was 9%.
On to `CN1C(=N)NC(=O)/C1=C\c1c[nH]c2ccccc12`, for which the Activity is 0% in test [1], 6% in test [2] and 0% in test [3].
Turning to `CN1C(=N)N(C)/C(=C/c2c[nH]c3ccc(Br)cc23)C1=O`, the Activity in test [1] turned out to be 18%; in test [2], 64%; in test [3] it was 37%.
On the same counts, the results for `CN1C(=N)NC(=O)/C1=C\c1c[nH]c2cc(F)ccc12` are 0%, 1% and 6%.
On to `CN1C(=N)NC(=O)/C1=C\c1c[nH]c2ccc(Cl)cc12`, for which the Activity in test [1] came to 9%; in test [2], 0%; in test [3], 9%.
In the case of `CCN1C(=N)N(C)/C(=C\c2c[nH]c3ccc(I)cc23)C1=O`, the Activity is 15% in test [1], 46% in test [2] and 35% in test [3].
As for `O=C(Nc1cccnc1)N1CCc2ccccc21`, in test [5], the inhibitory constant (Ki) was greater than 10000 nM.
On to `Cc1ncccc1Oc1ccc(NC(=O)N2CCc3cc(I)ccc32)cn1`, for which the Ki in test [4] was 3.2 nM.
In the case of `CN1C(=N)N(C)/C(=C/c2c[nH]c3cc(Cl)c(Cl)cc23)C1=O`, the Activity in test [1] amounted to 0%; in test [2], 79%; in test [3] it was 12%. Further, the Ki in test [4] was 46 nM.
Turning to `Cc1cc2c(cc1I)N(C(=O)Nc1cccnc1)CC2`, the affinity in test [4] corresponds to a Ki of 3.2 nM.
As for `CN1C(=N)N(C)/C(=C/c2c[nH]c3cc(Br)ccc23)C1=O`, the Ki in test [4] turned out to be 2200 nM.

In general, Ki refers to the dissociation constant of the complex between target and ligand, obtained from inhibition or displacement. Lower therefore signals higher affinity.
